Results pooled from the literature.
Each line is one published result; the experiments were not run side by side.
Target: Casein kinase I isoform gamma-1 (CSNK1G1, Homo sapiens, UniProt Q9HCP0)

Nc1ncc(-c2nc(N3CCOCC3)nc(N3CCOCC3)n2)c(C(F)F)n1 — remaining binding (binding, competition with immobilised ligand; 10 µM): 79%
Cn1cncc1[C@@](O)(COc1ccc(C#N)cc1-c1ccc(OC(F)(F)F)cc1)c1ccc(C#N)cc1 — remaining binding (cell-free assay, competition with immobilised ligand; 1 µM): 91%
Cc1nn(C)cc1-c1nc2c(N3CCN(Cc4ccc(Cl)cc4)CC3)c(Cl)cnc2[nH]1 — remaining binding (binding, competition with immobilised ligand; 1 µM): 100%
CC(C)(C)c1cc(C=C(C#N)C#N)cc(Br)c1O — remaining activity (enzyme activity, inhibitor; 0.5 µM): 106%
COc1ncccc1-c1cnn2ccc(N3CCN(C(=O)OC(C)C)CC3)nc12 — remaining binding (binding, competition with immobilised ligand; 1 µM): 77%
COc1cc(Nc2ncc(F)c(Nc3ccc4c(n3)NC(=O)C(C)(C)O4)n2)cc(OC)c1OC — inhibition (binding, competition with immobilised ligand; 10 µM): 0%
Cn1cc(-c2cccc(N3CCc4c(sc5c4CC(C)(C)C5)C3=O)c2CO)cc(Nc2ccncn2)c1=O — inhibition (enzyme activity, inhibitor; 1 µM): 5%
C#Cc1n[nH]c2c(-c3cn(C(C)c4ccccn4)c(=O)[nH]c3=O)cc(F)cc12 (stereo not drawn) — inhibition (enzyme activity, inhibitor; 1 µM): 5.4%
Cn1cc(-c2cc(F)cc(N3CCn4c(cc5c4CCCC5)C3=O)c2CO)cc(Nc2ccc(N3CCN(C4COC4)CC3)cn2)c1=O — inhibition (enzyme activity, inhibitor; 0.1 µM): 1%
O=c1[nH]c2ccccc2n1C1CCN(Cc2ccc(-c3[nH]c4cc5ncnc5cc4nc3-c3ccccc3)cc2)CC1 — remaining signal (cell-free assay; 0.5 µM): 99.3%
C#Cc1n[nH]c2c(-c3cn([C@@H](C)c4ccccc4)c(=O)[nH]c3=O)cc(F)cc12 — inhibition (enzyme activity, inhibitor; 0.1 µM): 6.6%
N#CC1(c2ccccn2)CCN(Cc2cc(C(=O)O)c(=O)n3ccccc23)CC1 — remaining binding (cell-free assay, competition with immobilised ligand; 1 µM): 100%
